A selection follows.
Apaf1 activ: activates human Apaf-1 apoptosome; activity change, negative = activation, % at 20 µM; AID 489031; O14727; Apaf-1 apoptosome caspase-3 activation, DEVD-Rh110 fluorescence; active compounds read low; 330,000 tested, 0.31% active;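 active = activity change at or below -40% at 20 µM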
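Material: biochemical Apaf-1 apoptosome reconstitution; Medium: 20 mM HEPES buffer, pH 7.5, containing CHAPS and BSA; Reagent: dATP, cytochrome c, and (Z-DEVD)2-Rh110 caspase-3 substrate; Times: 30 min preincubation, 50 min reaction, room temperature; Signal: Rh110 fluorescence, excitation 480 nm, emission 540 nm; Measure: Caspase-3 activity via Apaf-1.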
Rh110 interf act: interferes with Rh110 fluorescence, flagging false Apaf-1 activators. shares compounds with Apaf1 activ. Rh110 fluorescence interference, quenched caspase reaction, Ex480/Em540. fluorescence interference (activity change), % at 20 µM, hits read low. 980 tested, under 10 active. AID 504616;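 active = mean activity change at or below -40% when tested at 20 µM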
Apaf-1 act conf2: Apaf-1 (human) activation, single-dose confirmed; shares compounds with Apaf1 activ; reconstituted apoptosome caspase-3 activity, DEVD-Rh110 fluorescence; active compounds read low; activity change, negative = activation, % at 20 µM; 980 tested, 5% active;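 active = mean activity change at or below -40%, meaning activation of 40% or more, at 20 µM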
Fluor interf act: counter-screen for Apaf-1 activators: fluorescence interference, dose response; 55 tested, under 10 active; shares compounds with Apaf1 activ; fluorescence interference counterscreen, Apaf-1 activator assay; EC50, µM; call rule not given here
Hits are given with their value; – = inactive; · = not tested or not shown.

SMILES | Apaf1 activ | Rh110 interf act | Apaf-1 act conf2 | others
COc1ccc(C2CC(=O)Oc3c(C(CCN4CCCC(C)C4)c4ccc(N(C)C)cc4)c(OC)cc(OC)c32)cc1 (stereo unspecified) | – | · | ·
Cc1cc(C(=O)N/N=C2\CC(=O)c3ccccc32)c(C)n1-c1ccc(F)cc1 | – | · | ·
CC1=NN(c2ccc(C(=O)O)cc2)C(=O)/C1=C/c1ccc(-c2ccccc2F)o1 | – | · | ·
CCCC(=O)OCCNc1cc(SCc2ccco2)c2nonc2c1[N+](=O)[O-] | – | · | ·
Cc1ccc2[nH]c3c(c2c1)CN(C(=O)CN1CCCc2ccccc21)CC3 | – | · | ·
CN(C)CCN(C(=O)c1cccc2ccccc12)c1nc2cc3c(cc2s1)OCO3 | – | · | ·
N/C(=N\OC(=O)c1ccc(Cl)cc1Cl)c1cccnc1 | – | · | ·
OC(c1ccccc1)c1cccnc1 (stereo unspecified) | -54 | – | –
CC(C)[n+]1ccn(C2=C([O-])c3ccccc3C(=O)/C2=N\S(=O)(=O)c2ccccc2)c1 | – | · | ·
CCOc1cc(NCc2ccccc2)c2ncn(C(C)C)c2c1 | – | · | ·
CC(=O)c1c(-c2ccccc2)c2cc(Cl)ccc2[nH]c1=O | -49.2 | – | –
O=C(O)c1ccc(NC2=C(n3nnc4ccccc43)C(=O)c3ccccc3C2=O)cc1 | – | · | ·
COc1ccc(/C=C2/C(=O)N(c3cccc(F)c3)N=C2C)c(OC)c1 | – | · | ·
CC(=O)N(C1=C(N2CCOCC2)C(=O)c2ccccc2C1=O)c1ccc(C(=O)O)cc1 | – | · | ·
C=CCC[C@@H](Cc1ccc(F)cc1)C(=O)OC[C@@H]1CCCN1C(=O)[C@H](CC=C)CC(=O)N[C@H](CO)Cc1ccccc1 | – | · | ·
c1ccc(-c2nc(C3CCCCC3)no2)cc1 | -153.7 | – | –
Cc1ccc(C=Nc2ccccc2C(=O)Nc2ccccc2)cc1 | -464.1 | – | –
NC(N)=NC(N)=Nc1cccc2ccccc12 | – | · | ·
C=CCN1C=C2C(=O)C(C)(OC(=O)CCC(=O)OC)C(=O)C=C2C=C1C1CC1 (stereo unspecified) | – | · | ·
CCCCC[n+]1ccn(C2=C([O-])c3ccccc3C(=O)/C2=N\S(=O)(=O)c2ccc(Br)cc2)c1 | – | · | ·
Cc1ccsc1C(=O)OCC(=O)Nc1c(C)n(C)n(-c2ccccc2)c1=O | -77 | – | –
CC(=O)OC1=C(O)C(=O)c2ccccc2C1=O | – | · | ·
CCCCNc1c(-c2ccc(OC)c(Sc3ccc(OC)cc3)c2)nc2cnccn12 | – | · | ·
O=C1CSC(c2cccnc2)N1CC1CC1 (stereo unspecified) | -112 | – | –
Cc1[nH]c(=O)[nH]c(=O)c1S(=O)(=O)N1CCN(c2ccccc2F)CC1 | -517 | – | –
SMILES | Apaf1 activ | Rh110 interf act | Apaf-1 act conf2 | others
O=C(O)c1ccc2c3c(ncnc13)-c1ccccc1C2=O | – | · | ·
COc1ccccc1NC(=O)Nc1ccccc1C(N)=O | -630 | – | –
CCC[C@@H](CN1CCC[C@H]1CN1C(N)=NC[C@H]1C(C)C)N1C[C@@H](Cc2ccccc2)N(CCCC2CCCC2)C1=N | – | · | ·
O=C(NC1CCCCC1)C(c1ccncc1)N(C(=O)c1csnn1)c1ccccc1F (stereo unspecified) | -127.8 | – | –
CC(C)c1ccc(/C=N/NC(=O)c2ccccc2Cl)cc1 | -193.9 | – | –
CC(=O)NC1=C(N(C)C2CCS(=O)(=O)C2)C(=O)c2ccccc2C1=O (stereo unspecified) | – | · | ·
CC(C)(CS(=O)(=O)[O-])NC(=O)CC[N+](C)(C)CCO | -598 | – | -128 | Fluor interf act=–
C#CCOCCOCCOCCNc1nc(N2CCN(C(=O)CCCCCCCCCCNC(=O)[C@@H](CCSC)n3cc(CCO)nn3)CC2)nc(N2CCN(C(=O)CCCCCCCCCCNC(=O)[C@H](CCCN=C(N)N)n3cc(C[C@@H](C)CC)nn3)CC2)n1 | – | · | ·
C/C(CCN1CCc2nc(-c3ccccc3)c(-c3ccccc3)cc2C1)=N\OC[C@@H](C)[C@H](OCc1ccccc1)C(C)C | – | · | ·
Cc1cc(Br)ccc1OCCCCN1CCC(C)CC1 | -57 | – | –
Cc1c(CCO)c(=O)[nH]n1S(=O)(=O)c1cccc(C(F)(F)F)c1 | -92 | – | –
C/C(=N\Nc1ccc([N+](=O)[O-])cc1)c1ccc(C#N)cc1 | -44 | – | –
N#C/C(=N/Nc1ccccc1[N+](=O)[O-])C(N)=S | -40 | – | –
O=C1NC2=C(CCc3ccccc32)C(c2ccc(Br)cc2)N1 (stereo unspecified) | – | · | ·
C=C(C)C(=O)Nc1cccc(C2=NOC3(C2)C[C@@H](C(N)=O)N(C(=O)/C=C/CC)C3)c1 (stereo partly specified) | -205 | – | -114 | Fluor interf act=–
Cc1ccn2c(NC3CCCCC3)c(-c3cccc(SC4CCCCC4)c3)nc2c1 | – | · | ·
Cc1ccccc1NC1=C/C(=N\S(=O)(=O)c2ccc(C(=O)O)cc2)c2ccccc2C1=O | – | · | ·

Assay outcomes deposited in PubChem BioAssay by Sanford-Burnham Center for Chemical Genomics.
